From PMC5621765 (Nature biomedical engineering, 2017) come the findings set out here.

Test [1] concerns OVCAR-8 conditioned media. As to the kind of experiment: Cleavage of MMP9 substrate by OVCAR-8 conditioned media. The class given is biochemical, human.
For test [2], the target named is mouse MMP9 (Mus musculus, UniProt P41245). Put plainly: Cleavage of substrate by mouse MMP9. The class given is biochemical.
Test [3] concerns OVCAR-8 tumour nodules. As to the kind of experiment: HE4 blood ELISA in orthotopic OVCAR-8 ovarian cancer model. The settings on record: blood biomarker, plasma ELISA; n = 10. The format is in vivo, mouse. The method, boiled down:
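Female NCr nude mice, 3–4 weeks old, were injected intraperitoneally with 2 × 10⁶ luciferase-expressing OVCAR-8 cells; tumour burden was followed by IVIS luminescence. About 200 μL blood was spiked with EDTA to a final 5 mM and cells were pelleted. Plasma was stored at -20 °C, then HE4 measured by quantikine ELISA per kit protocol.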
In general terms: ELISA stands for enzyme-linked immunosorbent assay.

Sequence of mouse MMP9 (P41245 108-730): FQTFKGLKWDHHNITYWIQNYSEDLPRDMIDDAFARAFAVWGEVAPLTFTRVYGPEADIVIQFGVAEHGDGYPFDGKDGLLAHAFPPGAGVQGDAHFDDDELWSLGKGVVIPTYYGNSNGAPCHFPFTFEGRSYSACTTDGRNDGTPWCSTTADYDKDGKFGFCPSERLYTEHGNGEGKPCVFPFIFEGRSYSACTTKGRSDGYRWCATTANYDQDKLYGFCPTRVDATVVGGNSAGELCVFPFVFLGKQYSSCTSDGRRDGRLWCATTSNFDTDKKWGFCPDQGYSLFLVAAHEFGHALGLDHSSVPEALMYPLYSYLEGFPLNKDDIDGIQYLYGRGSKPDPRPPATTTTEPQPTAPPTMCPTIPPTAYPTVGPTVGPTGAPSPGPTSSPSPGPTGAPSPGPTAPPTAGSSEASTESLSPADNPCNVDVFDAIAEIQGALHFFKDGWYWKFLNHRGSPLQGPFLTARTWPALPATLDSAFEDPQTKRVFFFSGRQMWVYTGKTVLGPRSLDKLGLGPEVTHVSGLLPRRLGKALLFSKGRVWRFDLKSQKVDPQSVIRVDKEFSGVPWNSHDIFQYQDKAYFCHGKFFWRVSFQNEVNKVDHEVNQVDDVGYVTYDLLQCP

As to `CNC(=O)[C@@H](NC(=O)[C@H](CC(C)C)[C@H](O)C(=O)NO)C(C)(C)C` [Marimistat, reference compound], in test [1], the “inhibition of cleavage of MMP9 substrate by OVCAR-8 conditioned media” value is recorded as “can be inhibited”. “5FAM-GGPLGVRGKK(CPQ2)-PEG2-C [MMP9 substrate]”: in test [1], the “cleavage by OVCAR-8 conditioned media” value is “can cleave”. Further, in test [2], the “cleavage by mouse MMP9” value is listed as “cleaves”.

B1: HE4: clinical blood biomarker secreted by OVCAR-8 cells, measured by ELISA as comparator diagnostic (protein, UniProt Q14508 31-124, looked up)
WAP four-disulfide core …: EKTGVCPELQADQNCTQECVSDSECADNLKCCSAGCATFCSLPNDKEGSCPQVNINFPQLGLCRDQCQVDSQCPGQMKCCRNGCGKVSCVTPNF
For the molecule B1, in test [3], the “ROC-AUC at 2-weeks” value was 0.51 and the “ROC-AUC at 3-weeks” value is 0.93.
